# ChEMBL document CHEMBL3612008, “Synthesis and anticancer effects evaluation of 1-alkyl-3-(6-(2-methoxy-3-sulfonylaminopyridin-5-yl)benzo[d]thiazol-2-yl)urea as anticancer agents with low toxicity” (Bioorg Med Chem, 2015)
# Assays:
# HCT-116 = assay: Antiproliferative activity against human HCT116 cells incubated for 72 hrs by MTT assay; type: functional, cell-based; conditions: HCT-116, 72 h
# Outline: (§1)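 HCT-116, MCF-7 and U-87 MG grown in DMEM with 10% FBS, 37 °C, 5% CO2; 3000-5000 cells/well preincubated 24 h, then compounds at final 100, 10, 1, 0.1, 0.01 µM for 72 h.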
# MCF7 = assay: Antiproliferative activity against human MCF7 cells incubated for 72 hrs by MTT assay; type: functional, cell-based; conditions: MCF7, 72 h; outline: as §1
# U-87 MG = assay: Antiproliferative activity against human U87MG cells incubated for 72 hrs by MTT assay; type: functional, cell-based, U-87MG ATCC; outline: as §1
# A549 = assay: Antiproliferative activity against human A549 cells incubated for 72 hrs by MTT assay; type: functional, cell-based; conditions: A549, 72 h
# Outline: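 A549 in RPMI-1640 with 10% calf serum, 37 °C, 5% CO2; seeded 3000-5000 cells/well, 24 h before exposure to final 100, 10, 1, 0.1, 0.01 µM for 72 h. MTT (5 mg/ml in PBS) added, 4 h at 37 °C; formazan dissolved in DMSO, OD 570 nm. Three experiments in triplicate; IC50 from inhibition ratios.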
# [1] = target: PI3-kinase p110-alpha/p85-alpha (Homo sapiens, UniProt P42336); assay: Inhibition of p110alpha/p85alpha (unknown origin) incubated for 40 mins by luciferase based ATP depletion assay; type: protein-complex assay
# PI3K p110 beta/p85 alpha = PI3K p110 beta/p85 alpha (Homo sapiens, UniProt P42338); assay: Inhibition of p110beta/p85alpha (unknown origin) incubated for 40 mins by luciferase based ATP depletion assay; type: protein-complex assay
# [2] = target: PI3-kinase subunit gamma/Phosphoinositide 3-kinase regulatory subunit 5 (Homo sapiens, UniProt P48736); assay: Inhibition of p110gamma/PIK3R5 (unknown origin) incubated for 40 mins by luciferase based ATP depletion assay; type: protein-complex assay
# [3] = target: PI3-kinase p110-delta/p85-alpha (Homo sapiens, UniProt O00329); assay: Inhibition of p110delta/p85alpha (unknown origin) incubated for 40 mins by luciferase based ATP depletion assay; type: protein-complex assay
# mTORC1 = mTORC1 (Homo sapiens, UniProt P42345); assay: Inhibition of mTORC1 (unknown origin) incubated for 40 mins by luciferase based ATP depletion assay; type: protein-complex assay
# [4] = Acute toxicity in mouse dosed orally once daily and observed for 7 days by up and down procedure; type: organism-based; conditions: in vivo, po
# Outline: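 Male mice, 20.1 ± 1.9 g. Compound dissolved in NMP, then diluted with PEG400 and water (NMP/PEG400/H2O 1:6:3 by volume), given by gavage at 20 ml/kg. Starting dose 10 mg/kg, single mouse per step; dose raised 1.5-fold when the animal behaved normally, continuing until a death occurred.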
# CCRF S-180 [5] = assay: Anticancer activity against mouse S180 cells transplanted in mouse assessed as reduction in tumor weight at 1 mg/kg, po dosed once daily for 8 days; type: functional; conditions: CCRF S-180, po, 192 h
# CCRF S-180 [6] = assay: Anticancer activity against mouse S180 cells transplanted in mouse assessed as reduction in tumor weight at 3 mg/kg, po dosed once daily for 8 days; type: functional; conditions: CCRF S-180, po, 192 h
# CCRF S-180 [7] = assay: Anticancer activity against mouse S180 cells transplanted in mouse assessed as reduction in tumor weight at 10 mg/kg, po dosed once daily for 8 days; type: functional; conditions: CCRF S-180, po, 192 h
# Mus musculus = assay: Toxicity in mouse S180 cells transplanted mouse assessed as increase in body weight at 1 to 10 mg/kg, po dosed once daily for 8 days; type: organism-based, CCRF S-180; conditions: in vivo, 192 h
# Outline: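 S180 flank homograft mice (3×10^6 cells s.c., 8 per group) dosed orally once daily for 8 days at 1.0, 3.0 or 10.0 mg/kg in NMP/PEG400/H2O (1:6:3), solvent-only controls; body weights recorded daily and again at sacrifice on Day 9.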
# Chain of PI3-kinase p110-alpha/p85-alpha (P27986 whole entry): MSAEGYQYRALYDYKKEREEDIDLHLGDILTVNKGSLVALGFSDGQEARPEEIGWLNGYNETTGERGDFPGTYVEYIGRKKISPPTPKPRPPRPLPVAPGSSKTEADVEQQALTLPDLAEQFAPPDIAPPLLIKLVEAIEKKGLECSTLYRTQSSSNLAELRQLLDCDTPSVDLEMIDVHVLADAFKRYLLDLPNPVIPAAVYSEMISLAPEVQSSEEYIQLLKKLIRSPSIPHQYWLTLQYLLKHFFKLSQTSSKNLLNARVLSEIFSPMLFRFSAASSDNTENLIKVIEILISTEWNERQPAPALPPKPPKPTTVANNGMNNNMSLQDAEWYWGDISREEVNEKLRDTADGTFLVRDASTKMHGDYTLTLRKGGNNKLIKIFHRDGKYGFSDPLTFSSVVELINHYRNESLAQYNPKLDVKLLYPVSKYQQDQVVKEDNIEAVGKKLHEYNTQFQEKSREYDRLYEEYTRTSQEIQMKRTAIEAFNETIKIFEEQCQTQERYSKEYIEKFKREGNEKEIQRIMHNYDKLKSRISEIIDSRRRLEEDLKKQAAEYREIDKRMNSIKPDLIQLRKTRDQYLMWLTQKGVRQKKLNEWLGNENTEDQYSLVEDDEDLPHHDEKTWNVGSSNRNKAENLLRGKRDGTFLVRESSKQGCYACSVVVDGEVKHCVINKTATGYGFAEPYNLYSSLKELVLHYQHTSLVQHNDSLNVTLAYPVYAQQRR
# Chain of PI3-kinase p110-alpha/p85-alpha (P42336 whole entry): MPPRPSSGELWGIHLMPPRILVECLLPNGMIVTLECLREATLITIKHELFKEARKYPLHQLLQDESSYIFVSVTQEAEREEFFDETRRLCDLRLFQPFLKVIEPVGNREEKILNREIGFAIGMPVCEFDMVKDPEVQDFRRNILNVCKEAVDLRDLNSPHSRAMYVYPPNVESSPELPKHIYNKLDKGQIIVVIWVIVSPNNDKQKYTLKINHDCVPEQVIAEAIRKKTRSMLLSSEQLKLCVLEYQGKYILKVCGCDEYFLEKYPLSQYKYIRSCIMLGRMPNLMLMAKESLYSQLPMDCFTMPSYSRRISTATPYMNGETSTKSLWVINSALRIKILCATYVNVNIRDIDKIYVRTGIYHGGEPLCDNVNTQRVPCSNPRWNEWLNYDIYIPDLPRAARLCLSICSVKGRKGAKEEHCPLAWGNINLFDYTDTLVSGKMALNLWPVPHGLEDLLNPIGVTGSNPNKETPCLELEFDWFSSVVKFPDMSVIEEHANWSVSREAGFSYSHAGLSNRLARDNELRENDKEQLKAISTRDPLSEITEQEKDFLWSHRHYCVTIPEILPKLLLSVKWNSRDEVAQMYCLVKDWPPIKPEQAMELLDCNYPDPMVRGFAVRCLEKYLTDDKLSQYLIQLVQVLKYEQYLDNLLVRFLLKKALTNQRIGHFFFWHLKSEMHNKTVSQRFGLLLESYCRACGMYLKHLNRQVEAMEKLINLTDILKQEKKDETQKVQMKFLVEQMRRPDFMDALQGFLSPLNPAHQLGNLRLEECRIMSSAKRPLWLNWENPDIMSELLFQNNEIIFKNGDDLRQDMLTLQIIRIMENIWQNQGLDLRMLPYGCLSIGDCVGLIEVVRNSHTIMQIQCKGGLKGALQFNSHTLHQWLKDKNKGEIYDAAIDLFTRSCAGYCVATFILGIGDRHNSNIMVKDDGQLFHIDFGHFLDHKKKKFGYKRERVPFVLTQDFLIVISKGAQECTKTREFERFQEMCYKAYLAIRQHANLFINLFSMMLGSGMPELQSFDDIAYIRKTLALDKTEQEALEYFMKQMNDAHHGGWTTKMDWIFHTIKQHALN
# Chain of PI3K p110 beta/p85 alpha (P27986 whole entry): as the sequence (P27986 whole entry) above
# Chain of PI3K p110 beta/p85 alpha (P42338 whole entry): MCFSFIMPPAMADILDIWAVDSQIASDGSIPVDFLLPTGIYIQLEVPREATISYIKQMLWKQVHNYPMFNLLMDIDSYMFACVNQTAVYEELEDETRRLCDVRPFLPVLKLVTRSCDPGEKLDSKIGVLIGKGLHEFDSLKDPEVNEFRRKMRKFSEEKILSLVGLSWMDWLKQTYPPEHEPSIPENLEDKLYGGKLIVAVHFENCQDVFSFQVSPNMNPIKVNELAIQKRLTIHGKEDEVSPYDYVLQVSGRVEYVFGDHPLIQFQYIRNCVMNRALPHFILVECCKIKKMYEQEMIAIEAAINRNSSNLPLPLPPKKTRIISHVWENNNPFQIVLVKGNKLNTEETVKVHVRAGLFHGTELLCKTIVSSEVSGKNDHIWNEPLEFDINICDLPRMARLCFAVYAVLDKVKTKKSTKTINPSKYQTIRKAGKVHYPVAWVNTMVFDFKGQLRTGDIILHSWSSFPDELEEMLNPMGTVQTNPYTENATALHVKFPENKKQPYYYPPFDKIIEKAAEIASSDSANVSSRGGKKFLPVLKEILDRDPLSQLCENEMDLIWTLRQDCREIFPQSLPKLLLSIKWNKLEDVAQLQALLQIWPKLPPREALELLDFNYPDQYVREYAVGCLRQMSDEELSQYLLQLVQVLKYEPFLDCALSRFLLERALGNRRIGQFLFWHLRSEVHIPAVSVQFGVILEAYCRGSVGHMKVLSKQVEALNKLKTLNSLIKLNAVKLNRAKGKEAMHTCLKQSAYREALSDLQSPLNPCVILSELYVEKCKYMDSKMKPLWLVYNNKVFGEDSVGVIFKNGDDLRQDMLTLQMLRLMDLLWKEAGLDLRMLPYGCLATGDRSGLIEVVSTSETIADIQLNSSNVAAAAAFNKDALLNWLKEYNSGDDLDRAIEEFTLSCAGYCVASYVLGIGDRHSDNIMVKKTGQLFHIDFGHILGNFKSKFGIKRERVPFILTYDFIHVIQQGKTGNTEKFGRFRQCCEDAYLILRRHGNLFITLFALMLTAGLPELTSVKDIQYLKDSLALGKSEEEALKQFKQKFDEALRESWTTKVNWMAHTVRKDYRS
# Chain of PI3-kinase p110-delta/p85-alpha (P27986 whole entry): as the sequence (P27986 whole entry) above
# Chain of PI3-kinase p110-delta/p85-alpha (O00329 whole entry): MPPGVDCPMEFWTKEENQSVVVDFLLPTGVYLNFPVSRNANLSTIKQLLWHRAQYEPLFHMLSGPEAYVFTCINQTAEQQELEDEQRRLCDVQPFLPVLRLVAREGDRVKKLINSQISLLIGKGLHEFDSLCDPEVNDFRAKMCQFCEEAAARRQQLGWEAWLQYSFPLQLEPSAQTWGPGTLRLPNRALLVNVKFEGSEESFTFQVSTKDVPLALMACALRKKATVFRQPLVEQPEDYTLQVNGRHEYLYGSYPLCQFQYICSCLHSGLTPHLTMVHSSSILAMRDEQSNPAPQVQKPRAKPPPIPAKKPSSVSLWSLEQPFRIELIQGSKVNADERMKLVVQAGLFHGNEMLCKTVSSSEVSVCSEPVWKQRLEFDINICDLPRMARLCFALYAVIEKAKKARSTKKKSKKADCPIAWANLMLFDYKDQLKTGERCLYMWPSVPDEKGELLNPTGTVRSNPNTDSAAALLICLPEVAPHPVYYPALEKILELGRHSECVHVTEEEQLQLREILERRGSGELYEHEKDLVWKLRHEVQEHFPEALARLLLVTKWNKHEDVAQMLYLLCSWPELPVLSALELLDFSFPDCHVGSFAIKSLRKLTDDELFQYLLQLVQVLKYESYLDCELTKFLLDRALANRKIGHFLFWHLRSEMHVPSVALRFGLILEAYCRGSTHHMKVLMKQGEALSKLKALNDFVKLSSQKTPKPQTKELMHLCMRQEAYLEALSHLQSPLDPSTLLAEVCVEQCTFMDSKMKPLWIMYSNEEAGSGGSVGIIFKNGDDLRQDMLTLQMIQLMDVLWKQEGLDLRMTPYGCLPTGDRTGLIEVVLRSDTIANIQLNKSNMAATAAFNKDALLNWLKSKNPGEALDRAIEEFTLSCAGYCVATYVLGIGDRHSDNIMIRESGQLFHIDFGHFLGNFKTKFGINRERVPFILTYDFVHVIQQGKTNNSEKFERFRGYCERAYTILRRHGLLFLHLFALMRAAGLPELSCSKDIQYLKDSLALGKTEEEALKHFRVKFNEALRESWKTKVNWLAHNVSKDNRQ
Compound,IC50 (HCT-116) [nM],IC50 (MCF7) [nM],IC50 (U-87 MG) [nM],IC50 (A549) [nM],other results
CCN(CC)CCNC(=O)Nc1nc2ccc(-c3cnc(OC)c(NS(=O)(=O)c4ccc(F)cc4)c3)cc2s1,300,320,390,450,IC50 [1]: 13 nM; IC50 (PI3K p110 beta/p85 alpha): 90 nM; IC50 [2]: 11 nM; IC50 [3]: 148 nM; IC50 (mTORC1): 78 nM; LD50 at 168 h [4]: 320 mg/kg; inhibition in vivo at 1 mg/kg (CCRF S-180 [5]): 27.2%; inhibition in vivo at 3 mg/kg (CCRF S-180 [6]): 44.3%; inhibition in vivo at 10 mg/kg (CCRF S-180 [7]): 56.2%; Activity (Mus musculus): Non-toxic
COc1ncc(-c2ccc3nc(NC(=O)NCCN4CCN(C)CC4)sc3c2)cc1NS(=O)(=O)c1ccc(F)cc1,540,470,440,550,LD50 at 168 h [4]: 300 mg/kg
COc1ncc(-c2ccc3nc(NC(=O)NCCN4CCOCC4)sc3c2)cc1C#N,4550,2300,8380,4710,
COc1ccc(-c2ccc3nc(NC(=O)NCCN4CCOCC4)sc3c2)cn1,> 20000,> 20000,7230,5160,
CCOC(=O)CNc1nc2ccc(-c3cnc(OC)c(NS(=O)(=O)c4ccc(F)cc4)c3)cc2s1,> 20000,,,,
CCCNc1nc2ccc(-c3cnc(Cl)c(NS(=O)(=O)c4ccc(F)cc4)c3)cc2s1,> 20000,,,,
Cn1c(=O)n(-c2ccc(C(C)(C)C#N)cc2)c2c3cc(-c4cnc5ccccc5c4)ccc3ncc21 [DACTOLISIB],,480,1410,760,
O=C(NCCN1CCOCC1)Nc1nc2ccc(-c3cnc(Cl)c(NS(=O)(=O)c4ccc(F)cc4)c3)cc2s1,2960,950,2390,6690,
O=S(=O)(Nc1cc(-c2ccc3nc(NC4CC4)sc3c2)cnc1Cl)c1ccc(F)cc1,5750,,,,
CC(=O)Nc1nc2ccc(-c3cnc(Cl)c(NS(=O)(=O)c4ccc(F)cc4)c3)cc2s1,440,430,440,410,LD50 at 168 h [4]: 20 mg/kg
COc1ncc(-c2ccc3nc(NC(=O)NCCN4CCCC4)sc3c2)cc1NS(=O)(=O)c1ccc(F)cc1,310,410,360,300,LD50 at 168 h [4]: 300 mg/kg
CNC(=O)Nc1nc2ccc(-c3cnc(OC)c(NS(=O)(=O)c4ccc(F)cc4)c3)cc2s1,870,1190,1230,1560,LD50 at 168 h [4]: 40 mg/kg

# Continued by falling IC50 (HCT-116), values first:
IC50 (HCT-116) [nM],IC50 (MCF7) [nM],IC50 (U-87 MG) [nM],IC50 (A549) [nM],Compound,other results
1750,1090,1720,1030,O=C(Nc1nc2ccc(-c3cnc(Cl)c(NS(=O)(=O)c4ccc(F)cc4)c3)cc2s1)NC1CC1,
1560,450,1500,1330,COc1ncc(-c2ccc3nc(NC4CC4)sc3c2)cc1NS(=O)(=O)c1ccc(F)cc1,
920,710,1390,5260,CCN(CC)CCNC(=O)Nc1nc2ccc(-c3cnc(Cl)c(NS(=O)(=O)c4ccc(F)cc4)c3)cc2s1,
640,1800,1670,1920,COc1ncc(-c2ccc3nc(NC(=O)NCCN4CCOCC4)sc3c2)cc1NS(=O)(=O)C1CC1,
610,450,750,330,COc1ncc(-c2ccc3nc(NC(=O)NCCN4CCCCC4)sc3c2)cc1NS(=O)(=O)c1ccc(F)cc1,
570,210,520,380,COc1ncc(-c2ccc3nc(NC(=O)NCCN4CCOCC4)sc3c2)cc1NS(=O)(=O)c1ccc(C)cc1,
540,650,1050,530,COc1ncc(-c2ccc3nc(NC(=O)NCCN4CCOCC4)sc3c2)cc1NS(=O)(=O)c1ccc(Cl)cc1,
520,750,490,430,COc1ncc(-c2ccc3nc(NC(=O)NCCN4CCOCC4)sc3c2)cc1NS(=O)(=O)c1ccc(F)cc1,
470,1190,520,900,COc1ncc(-c2ccc3nc(NC(=O)NC4CC4)sc3c2)cc1NS(=O)(=O)c1ccc(F)cc1,
250,260,480,490,COc1ncc(-c2ccc3nc(NC(=O)NCCN4CCOCC4)sc3n2)cc1NS(=O)(=O)c1ccc(F)cc1,
240,500,1020,470,COc1ncc(-c2ccc3nc(NC(=O)NCCN(C)C)sc3c2)cc1NS(=O)(=O)c1ccc(F)cc1,
180,170,360,310,CCN(CC)CCNC(=O)Nc1nc2ccc(-c3cnc(OC)c(NS(=O)(=O)c4ccc(C)cc4)c3)cc2s1,
